Measured values from ChEMBL document CHEMBL5154715, “Phenolic Lipids Derived from Cashew Nut Shell Liquid to Treat Metabolic Diseases” (J Med Chem, 2022).
pEC50: −log10 of the molar value. Active and inactive are the calls of the source. The rule behind the calls is not given here.

Experiments:
[1] = target: T1, Peroxisome proliferator-activated receptor gamma (Homo sapiens) (UniProt P37231); assay: Agonist activity at human PPARgamma expressed in HEK293 cells assessed as maximal activity by luciferase/beta-galactosidase reporter gene assay relative to rosiglitazone; type: cell-based; settings: filed as agonist
T1 sequence (whole entry): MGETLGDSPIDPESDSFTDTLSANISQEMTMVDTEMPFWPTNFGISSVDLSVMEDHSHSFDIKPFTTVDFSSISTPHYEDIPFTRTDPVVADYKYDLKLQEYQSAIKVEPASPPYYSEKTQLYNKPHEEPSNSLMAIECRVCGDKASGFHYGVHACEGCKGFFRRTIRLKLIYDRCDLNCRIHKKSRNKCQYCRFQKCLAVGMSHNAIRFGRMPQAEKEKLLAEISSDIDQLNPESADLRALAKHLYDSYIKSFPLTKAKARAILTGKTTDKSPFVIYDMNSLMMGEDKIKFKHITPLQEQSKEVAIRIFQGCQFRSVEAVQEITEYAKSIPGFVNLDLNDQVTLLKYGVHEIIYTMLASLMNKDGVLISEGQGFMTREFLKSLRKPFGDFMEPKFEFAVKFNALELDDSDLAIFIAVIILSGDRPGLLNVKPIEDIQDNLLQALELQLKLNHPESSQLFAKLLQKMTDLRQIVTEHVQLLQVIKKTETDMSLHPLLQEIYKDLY
Outline: (§1)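 HEK293 cells in charcoal-stripped FBS, calcium phosphate co-transfected with GAL4-hPPAR LBD fusion, UAS-luciferase and β-galactosidase. Ligand added 6–8 h post transfection, full dose–response, harvested 14–16 h later. Luciferase normalized to β-galactosidase.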

[2] = target: T2, Peroxisome proliferator-activated receptor alpha (Homo sapiens) (UniProt Q07869); assay: Agonist activity at human PPARalpha expressed in HEK293 cells assessed as maximal activity by luciferase/beta-galactosidase reporter gene assay relative to GW7647; type: cell-based; outline: as §1
T2 sequence (whole entry): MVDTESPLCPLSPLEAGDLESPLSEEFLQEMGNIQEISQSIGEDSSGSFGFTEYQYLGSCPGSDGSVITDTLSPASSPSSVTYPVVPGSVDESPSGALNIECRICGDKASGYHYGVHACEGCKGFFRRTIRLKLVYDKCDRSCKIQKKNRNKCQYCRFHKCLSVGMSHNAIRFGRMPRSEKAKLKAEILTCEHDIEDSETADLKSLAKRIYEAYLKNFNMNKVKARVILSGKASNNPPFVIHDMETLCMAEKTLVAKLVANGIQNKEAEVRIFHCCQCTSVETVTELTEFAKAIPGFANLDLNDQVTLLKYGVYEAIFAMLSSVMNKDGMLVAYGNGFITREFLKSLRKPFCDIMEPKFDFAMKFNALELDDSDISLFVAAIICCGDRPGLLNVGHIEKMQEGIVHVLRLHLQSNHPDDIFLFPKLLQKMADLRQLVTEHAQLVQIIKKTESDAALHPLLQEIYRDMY

[3] = target: T3, Peroxisome proliferator-activated receptor alpha (Mus musculus) (UniProt P23204); assay: Agonist activity at human PPARalpha in mouse hepatocytes assessed as induction of fabp1 mRNA expression at 50 uM incubated for 16 hrs by quantitative real-time PCR analysis; type: cell-based; settings: Hepatocyte, filed as agonist
T3 sequence (whole entry): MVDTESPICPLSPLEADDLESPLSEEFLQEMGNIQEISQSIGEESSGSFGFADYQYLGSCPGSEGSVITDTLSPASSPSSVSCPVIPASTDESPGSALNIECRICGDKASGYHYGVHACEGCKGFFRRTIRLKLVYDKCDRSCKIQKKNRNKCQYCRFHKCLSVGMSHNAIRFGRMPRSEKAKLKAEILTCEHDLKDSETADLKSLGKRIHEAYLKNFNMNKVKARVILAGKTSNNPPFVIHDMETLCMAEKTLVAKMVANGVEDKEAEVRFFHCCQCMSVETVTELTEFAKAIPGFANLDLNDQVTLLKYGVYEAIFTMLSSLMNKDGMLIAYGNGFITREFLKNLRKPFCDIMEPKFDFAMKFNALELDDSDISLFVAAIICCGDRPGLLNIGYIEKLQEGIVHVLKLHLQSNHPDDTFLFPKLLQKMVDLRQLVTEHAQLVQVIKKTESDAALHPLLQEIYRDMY
Outline: (§2)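 Collagenase-perfused mouse primary hepatocytes from WT mice, plated 2 h in attachment medium, overnight in M199 with 5% charcoal-stripped FBS and 1 nM insulin. Treated next day in serum-free M199 with 50 μM compound for 16 h. RNA qPCR (SYBR Green), comparative Ct method.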

Hepatocyte = assay: Cytotoxicity against mouse primary hepatocytes at 25 uM by MTT assay; type: toxicity, cell-based; settings: 264 h, time 11 day
[4] = target: T4, Peroxisome proliferator-activated receptor alpha (Homo sapiens, UniProt Q07869); assay: Agonist activity at human PPARalpha expressed in HEK293 cells by luciferase/beta-galactosidase reporter gene assay; type: cell-based; outline: as §1
T4 sequence (Q07869 whole entry): T2 sequence (whole entry)

[5] = target: T3, Peroxisome proliferator-activated receptor alpha (Mus musculus); assay: Agonist activity at human PPARalpha in mouse hepatocytes assessed as induction of Fgf21 mRNA expression at 50 uM incubated for 16 hrs by quantitative real-time PCR analysis; type: cell-based; settings: Hepatocyte, filed as agonist; outline: as §2
[6] = target: T5, Peroxisome proliferator-activated receptor delta (Homo sapiens) (UniProt Q03181); settings: HEK293, filed as agonist
T5 sequence (whole entry): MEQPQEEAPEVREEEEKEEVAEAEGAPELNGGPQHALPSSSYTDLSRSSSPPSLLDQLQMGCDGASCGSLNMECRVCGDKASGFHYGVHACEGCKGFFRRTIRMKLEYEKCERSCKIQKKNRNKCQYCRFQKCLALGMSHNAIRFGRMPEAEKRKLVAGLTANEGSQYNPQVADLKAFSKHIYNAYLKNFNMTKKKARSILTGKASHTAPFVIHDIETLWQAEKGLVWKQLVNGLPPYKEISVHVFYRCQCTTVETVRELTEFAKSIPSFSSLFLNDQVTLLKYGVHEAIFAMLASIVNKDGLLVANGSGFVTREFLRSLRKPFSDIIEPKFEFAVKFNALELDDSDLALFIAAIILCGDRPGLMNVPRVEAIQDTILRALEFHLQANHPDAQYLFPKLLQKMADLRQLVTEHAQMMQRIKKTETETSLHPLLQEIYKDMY

[7] = target: T3, Peroxisome proliferator-activated receptor alpha (Mus musculus); assay: Agonist activity at human PPARalpha in mouse hepatocytes assessed as induction of Pdk4 mRNA expression at 50 uM incubated for 16 hrs by quantitative real-time PCR analysis; type: cell-based; settings: Hepatocyte, filed as agonist; outline: as §2
[8] = target: T6, Peroxisome proliferator-activated receptor gamma (Homo sapiens, UniProt P37231); assay: Agonist activity at human PPARgamma expressed in HEK293 cells by luciferase/beta-galactosidase reporter gene assay; type: cell-based; outline: as §1
T6 sequence (P37231 whole entry): T1 sequence (whole entry)

[9] = target: T2, Peroxisome proliferator-activated receptor alpha (Homo sapiens); assay: Agonist activity at human PPARalpha transfected in HEK293 cells assessed as relative luciferase unit at 50 uM measured after 16 hrs by luciferase reporter gene assay; type: cell-based; settings: filed as agonist
Outline: (§3)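 GAL4-hPPAR (α or γ) plus UAS-luciferase and β-galactosidase transiently co-transfected into HEK293 cells, then treated with 50 μM compound for 16 h. RLU = luciferase/β-galactosidase × time, vehicle (DMSO) set to 1. Mean ± SD, N = 3; one-way ANOVA with Holm–Šidák vs vehicle.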

HEK293 = assay: Cytotoxicity against HEK293 cells at 25 uM by MTT assay; type: toxicity, cell-based; settings: human, hek293, 264 h, time 11 day
Outline: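 MTT assay in HEK293 cells with compounds dosed at 25 μM.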

[10] = target: T1, Peroxisome proliferator-activated receptor gamma (Homo sapiens); assay: Agonist activity at human PPARgamma transfected in HEK293 cells assessed as relative luciferase unit at 50 uM measured after 16 hrs by luciferase reporter gene assay; type: cell-based; settings: filed as agonist; outline: as §3

For CCCCCCCCCCCCCCCc1cccc(OCC(=O)O)c1, which Emax [1] is on record?
Its Emax is greater than 90%.

And the Emax [2]?
The Emax was 30%.

And the Activity [3]?
The Activity was “Active”.

What about the Activity (Hepatocyte) of the same molecule?
The Activity was “Non-Toxic”.

What about the pEC50 [4] of the same molecule?
The pEC50 was 5.96.

What about the Activity [5] of the same molecule?
The Activity was “Active”.

What about the EC50 [6] of the same molecule?
The EC50 was 10 µM.

What about the Activity [7] of the same molecule?
Its Activity is “Active”.

What about the pEC50 [8] of the same molecule?
Its pEC50 is 5.43.

What about the Activity [9] of the same molecule?
The Activity was “Active”.

And the Activity (HEK293)?
Its Activity is “Toxic”.

And the Activity [10]?
Its Activity is “Active”.
